Source: PubChem BioAssay
Efflux pump inh – antifungal efflux pump inhibition, Nile Red retention. S. cerevisiae Candida pump triplex. inhibition, % at 10 µM. 0.44% of 330,000 active. AID 485275;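 active means plate passing quality check with inhibition over a set limit, or well fluorescence over plate mean plus 4 SD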;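 further: Nile Red retained in pooled yeast measured as flow cytometry median fluorescence; higher means more Nile Red kept so more efflux inhibition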
TAG inh – triacylglycerol accumulation inhibition; H9c2 cells, Nile Red lipid (TAG) fluorescence; cells loaded with 200 µM oleic acid; inhibition, % at 12.5 µM; 0.66% of 230,000 active; AID 651582;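 active means pattern-corrected inhibition of lipid staining of at least 50% with the nuclear-stain viability signal not falling by more than 50%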
AHR act – activators of human aryl hydrocarbon receptor; P35869; AHR-responsive luciferase reporter cells, luminescence; activation, % at 5 µM; 2.5% of 320,000 active; in the data active means activation above about 47%
Target sequence (P35869 whole entry, looked up): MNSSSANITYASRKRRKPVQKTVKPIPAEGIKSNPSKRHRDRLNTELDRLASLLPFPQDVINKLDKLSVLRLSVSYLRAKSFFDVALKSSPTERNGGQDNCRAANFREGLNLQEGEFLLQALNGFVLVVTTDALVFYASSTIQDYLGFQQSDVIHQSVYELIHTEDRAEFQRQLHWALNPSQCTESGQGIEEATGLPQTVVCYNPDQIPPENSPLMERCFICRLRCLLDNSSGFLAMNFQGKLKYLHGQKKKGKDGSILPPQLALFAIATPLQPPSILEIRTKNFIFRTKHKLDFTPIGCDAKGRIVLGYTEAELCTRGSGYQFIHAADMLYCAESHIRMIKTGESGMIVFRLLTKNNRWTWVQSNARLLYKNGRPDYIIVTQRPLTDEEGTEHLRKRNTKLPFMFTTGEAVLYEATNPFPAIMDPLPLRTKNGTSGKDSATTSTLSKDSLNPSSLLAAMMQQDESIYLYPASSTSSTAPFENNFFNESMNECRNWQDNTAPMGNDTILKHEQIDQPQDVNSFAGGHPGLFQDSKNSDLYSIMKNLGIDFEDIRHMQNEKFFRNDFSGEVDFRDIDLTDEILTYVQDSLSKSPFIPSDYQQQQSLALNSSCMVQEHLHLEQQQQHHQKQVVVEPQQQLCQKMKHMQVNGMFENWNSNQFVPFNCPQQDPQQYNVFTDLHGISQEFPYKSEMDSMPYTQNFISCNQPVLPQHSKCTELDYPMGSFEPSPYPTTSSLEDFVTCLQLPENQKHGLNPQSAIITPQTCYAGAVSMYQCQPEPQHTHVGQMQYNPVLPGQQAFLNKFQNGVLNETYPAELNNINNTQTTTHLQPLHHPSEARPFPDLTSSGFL
Tb MetRS inh – blocks T. brucei methionyl-tRNA synthetase activity; purified T. brucei MetRS, ATP depletion, Kinase-Glo luminescence; inhibition, % at 11.9 µM; 0.4% of 360,000 active;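 active means inhibition above a per-plate cutoff of the control wells' mean inhibition plus 3 SD, cut at about 5.5% in these data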
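Test system: purified T. brucei MetRS enzyme. Also added: ATP, methionine and E. coli bulk tRNA substrates. Compound: 11.9 µM single point. Schedule: 15 min enzyme-compound preincubation, 2 h reaction, 10 min detection, 25 °C. Signal: luciferase luminescence of residual ATP, Kinase-Glo. Evaluation: percent inhibition versus plate control medians. Controls: DMSO wells, low control.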
SMARCA2 activ – activators of SMARCA2 function | MG213 cells, MMTV-luciferase reporter, dexamethasone, overnight | activation, % at 9.1 µM | 1% of 370,000 active; in the data active means activation above about 7.8%
SMARCA2 act conf – SMARCA2 activation, confirmation screen. shares compounds with SMARCA2 activ. MG213 cells, MMTV-luciferase with dexamethasone, luminescence, overnight; MG213 cells expressing E1A, Rb sequestered; DMSO wells 0%, reference activator 100%. activation, % at 9.1 µM. 30% of 3,500 active. AID 652260;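 active means activation above its plate's cutoff, the mean activation of tested wells plus 3 SD, cut at about 7.9% in these data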
GAL4-VP16 Luc – activates GAL4-VP16 luciferase, flagging SMARCA2 activator hits; HEK293 GAL4-VP16 pG5luc reporter, luciferase luminescence; scaled: DMSO wells 0%, SAHA wells 100%; shares compounds with SMARCA2 activ; 41% of 3,500 active; AID 686939; activation, % at 9.1 µM;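 active means activation above the solvent-only control well mean plus 3 SD, averaged across control plates, cut at about 5.2% in these data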
Of the large screens only hits and unclear results are named; the others gave an inactive call (follow-up assays come after a bar, where shown). Compounds with a hit are over-represented: about 4.1% of the library has one in this group of screens.

CCOC(=O)c1ccc2[nH]c3c(c2c1)CCCC3	SMARCA2 activ 13 | SMARCA2 act conf inactive | GAL4-VP16 Luc 8.9
O=C(Nc1ccccc1F)c1coc(=O)c(Br)c1	none
O=C(NCCc1ccc(F)cc1)c1coc(=O)c(Br)c1	SMARCA2 activ 27 (no result: TAG inh) | SMARCA2 act conf inactive | GAL4-VP16 Luc inactive
CCCCn1c(SCC(=O)NCCOC)nc2ccc(N3CCOCC3)cc2c1=O	none
COC(=O)/C(=C1/Oc2cc(C)oc(=O)c2S1)C(F)(F)F	SMARCA2 activ 9.1 (no result: TAG inh) | SMARCA2 act conf inactive | GAL4-VP16 Luc inactive
O=C(Nc1ccccc1F)Nc1cc(Cl)ccc1-n1cncn1	none (no result: TAG inh)
COc1ccc(OC)c2sc(N(CCN(C)C)C(=O)/C=C/c3cccs3)nc12	SMARCA2 activ 15 (no result: TAG inh) | SMARCA2 act conf 17 | GAL4-VP16 Luc inactive
CCC(C)c1ccccc1NC(=O)COC(=O)c1ccc(N2CCCC2)c([N+](=O)[O-])c1 (stereo not drawn)	none (no result: TAG inh)
COc1ccc(-c2cn3cc(C(F)(F)F)cc(Cl)c3n2)cc1	AHR act 52, SMARCA2 activ 12 | SMARCA2 act conf inactive | GAL4-VP16 Luc 11
CCCc1nn(C)c(C(=O)Nc2ccc(C(C)(C)C)cc2)c1Cl	none (no result: TAG inh)
O=C(NC(=O)c1ccc(F)cc1)Nc1nc(-c2cccs2)cc(C(F)(F)F)n1	SMARCA2 activ 8.4 | SMARCA2 act conf inactive | GAL4-VP16 Luc inactive
O=[N+]([O-])c1ccc(O)c(Nc2ncnc3ccccc23)c1	none
C=CCc1ccc(OCCCCN2CCC(C)CC2)c(OC)c1	SMARCA2 activ 12 (no result: TAG inh) | SMARCA2 act conf inactive | GAL4-VP16 Luc inactive
Cc1ccc(C(=O)Nc2cc(Cl)ccc2OC(=O)c2ccc(C)cc2)cc1	AHR act 53, SMARCA2 activ 8.0 (no result: TAG inh, Tb MetRS inh) | SMARCA2 act conf inactive | GAL4-VP16 Luc 10
O=C(c1ccc(Cn2cc(Cl)cn2)o1)N1CCN(Cc2ccc3c(c2)OCO3)CC1	none (no result: SMARCA2 activ)
CN1C(=O)c2cc(NC(=O)Cc3cccs3)ccc2OC[C@@H]2O[C@@H](CC(=O)N[C@H]3CCN(Cc4ccccc4)C3)CC[C@@H]21	none (no result: Efflux pump inh, TAG inh, AHR act, Tb MetRS inh)
COc1ccc(NC(=O)c2ccc([N+](=O)[O-])o2)cc1	SMARCA2 activ 12 | SMARCA2 act conf 29 | GAL4-VP16 Luc inactive
Cc1ccc(-n2c(C)csc2=N)cc1	SMARCA2 activ 8.7 (no result: TAG inh) | SMARCA2 act conf inactive | GAL4-VP16 Luc 19
O=c1cc2[nH]c3ccccc3c(=O)n2nc1-c1ccccc1	SMARCA2 activ 8.7 (no result: TAG inh) | SMARCA2 act conf 9.5 | GAL4-VP16 Luc 6.2
Cc1ccc(NC(=O)c2ccc([N+](=O)[O-])o2)cc1S(=O)(=O)N1CCOCC1	SMARCA2 activ 17 (no result: TAG inh) | SMARCA2 act conf 14 | GAL4-VP16 Luc inactive
O=C(CSc1nccc(=O)[nH]1)N1N=C2/C(=C/c3ccco3)CCCC2C1c1ccco1 (stereo not drawn)	none
O=C(CCCc1ccncc1)c1ccccc1	SMARCA2 activ 8.2 (no result: Efflux pump inh, AHR act) | SMARCA2 act conf inactive | GAL4-VP16 Luc 6.9
Cc1cc2cc(OCc3ccccc3)ccc2n1C	SMARCA2 activ 13 (no result: TAG inh) | SMARCA2 act conf inactive | GAL4-VP16 Luc 8.1
O=C(COC(=O)Cc1ccc(S(=O)(=O)N2CCOCC2)s1)Nc1ccccc1	SMARCA2 activ 8.1 | SMARCA2 act conf inactive | GAL4-VP16 Luc inactive
COc1ccc(Nc2nc(CN3CCOCC3)nc3sc4c(c23)CCC(C)C4)cc1OC (stereo not drawn)	none (no result: TAG inh, Tb MetRS inh, SMARCA2 activ)
CN(C(=O)COC(=O)Cc1c(F)cccc1Cl)c1c(N)n(Cc2ccccc2)c(=O)[nH]c1=O	SMARCA2 activ 9.4 | SMARCA2 act conf inactive | GAL4-VP16 Luc inactive
c1ccc(CSc2nnc(-c3cccnc3)o2)cc1	none
Cn1c(=O)c2c(c3ccccc31)OC(C)(C)C=C2	none (no result: Efflux pump inh, TAG inh, AHR act, Tb MetRS inh)
O=C(N/N=C/c1c[nH]c2ccccc12)c1cc(-c2ccccc2)n[nH]1	none
Cn1c(=O)cc(Nc2ccccc2)[nH]c1=O	none
CCCS(=O)(=O)NC(=O)C1(C)CCCN(C(=O)c2ccccc2C(F)(F)F)C1 (stereo not drawn)	SMARCA2 activ 8.1 (no result: Efflux pump inh, AHR act) | SMARCA2 act conf inactive | GAL4-VP16 Luc inactive
CCOC(=O)c1c(C)[nH]c(C)c1C(=O)COC(=O)/C=C/c1ccc(OC(F)F)cc1	none (no result: TAG inh)
O=C(Nc1ccc(Cl)cn1)c1ccc([N+](=O)[O-])o1	SMARCA2 activ 11 (no result: Efflux pump inh, AHR act) | SMARCA2 act conf 14 | GAL4-VP16 Luc inactive
O=C(NCCc1ccccc1)c1ccccc1Cl	none (no result: TAG inh)
CSCCC(NC(=O)c1ccc(Cl)cc1)C(=O)OCC(=O)NCc1ccco1 (stereo not drawn)	none
COc1ccc(NC(=O)C2C(c3ccc4c(c3)OCO4)=Nc3ccccc3N2C(C)=O)cc1 (stereo not drawn)	SMARCA2 activ 9.2 (no result: Efflux pump inh, TAG inh, AHR act) | SMARCA2 act conf 8.0 | GAL4-VP16 Luc 6.4
O=C(O)c1ccc(N/N=C/C=C/c2ccccc2[N+](=O)[O-])cc1	none
